Sampled rows, rich in hits. Any-hit rate of the full collection: about 1.5%.
CCR6 antag: CCR6 receptor antagonists, primary screen, cell-based, CHO-K1, luminescence, beta-arrestin, uHTS; C-C chemokine receptor type 6 (Homo sapiens), P51684; CHO-K1 CCR6 PathHunter beta-arrestin, CCL20-stimulated; inhibition, % at 20 µM; 0.49% of 340,000 active;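 active = compounds whose inhibition of the agonist-driven luminescence signal at 20 µM reaches about 50%, limit read from the data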;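 note: cells stimulated with CCL20 at 14 nM final; plate controls were DMSO with CCL20 for no effect and DMSO without agonist for full effect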
APJ agonist: agonists of human apelin receptor APJ, primary screen, CHO-K1 cells, PathHunter beta-arrestin, luminescence; activation, % at 20 µM; P35414; 0% DMSO wells, 100% apelin; 0.11% of 330,000 active; AID 2520, 2010;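 active = activation more than six SD over the plate average, tested at 20 µM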;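 note: 0% = DMSO alone and 100% = apelin-13 at 10 nM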
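assay system = CHO-K1 APJ beta-arrestin complementation cell line | input = cell density 1000 per well | dosing = compound 20 µM once, DMSO 1% | timing = compound 90 min 25 °C, reagent 1 h | measured by = luminescence from split beta-galactosidase complementation, Galacton Star/Emerald II substrate | read-out basis = APJ agonist activity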
CXCR6 inh: CXCR6 receptor inhibitors, primary screen, cell-based, beta-arrestin, luminescence, CHO-K1 PathHunter, 1536-well | C-X-C chemokine receptor type 6 (Homo sapiens), O00574 | 0.36% of 360,000 active | inhibition, % at 20 µM; in the data active = inhibition above about 34%, passing the limit was not always enough;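 note: antagonist mode with CXCL16 agonist at 10 nM final; 0% = 10 nM CXCL16 with DMSO and 100% = unstimulated wells without agonist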
APJ antagonist: antagonists of human apelin receptor APJ, primary screen, CHO-K1 cells, beta-arrestin complementation, luminescence; inhibition, % at 20 µM; AID 2521, 2010; 0.32% of 330,000 active; P35414;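 active = inhibition above about 40% at 20 µM, limit read from the data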;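 note: cells challenged with 10 nM apelin-13 agonist together with compound; plate controls were apelin-13 plus DMSO wells for no effect and DMSO wells lacking apelin-13 for full effect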
EBI2 antag: EBI2 receptor antagonists, beta-arrestin recruitment, primary screen, cell-based, luminescence, 7a,25-OHC stimulation, uHTS. G-protein coupled receptor 183 (Homo sapiens), P32249. 0.81% of 360,000 active. inhibition, % at 5 µM. 7a,25-OHC stimulated; in the data active = inhibition above about 38%;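 note: enzyme fragment complementation signal reports receptor beta-arrestin coupling in cells; 0% = agonist plus DMSO wells and 100% = wells without agonist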
Target sequence (P32249 whole entry, looked up, the tested form may be a part): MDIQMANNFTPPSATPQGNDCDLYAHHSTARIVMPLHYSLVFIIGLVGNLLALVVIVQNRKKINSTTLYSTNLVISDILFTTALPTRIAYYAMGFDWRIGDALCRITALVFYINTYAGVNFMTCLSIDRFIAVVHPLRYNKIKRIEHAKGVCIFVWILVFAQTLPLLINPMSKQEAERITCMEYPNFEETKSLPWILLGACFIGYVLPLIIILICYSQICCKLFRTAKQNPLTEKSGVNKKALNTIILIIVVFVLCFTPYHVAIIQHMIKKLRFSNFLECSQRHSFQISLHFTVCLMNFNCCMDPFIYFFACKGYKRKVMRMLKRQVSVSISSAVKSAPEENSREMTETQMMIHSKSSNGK
EBI2 conf: EBI2 antagonist hit retest, beta-arrestin, confirmation, cell-based, single concentration, luminescence, 7a,25-OHC stimulation | 29% of 2,400 active | shares compounds with EBI2 antag | inhibition, % at 5 µM | 7a,25-OHC antagonism;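 active = inhibition of at least 50%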
EBI2 ag: EBI2 agonist activity of antagonist hits, confirmation, counter-screen for EBI2 antagonist project, cell-based, single concentration, agonist mode, luminescence; shares compounds with EBI2 antag; EBI2-expressing cells, 60 min; 0% vehicle, 100% 7α,25-dihydroxycholesterol control; activation, % at 5 µM; 2,400 tested, under 10 active;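 active = activation of at least 50%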
bGal cs: E. coli beta-galactosidase enzyme inhibition, confirmation, counter-screen for EBI2 antagonist project, biochemical, luminescence, single concentration; shares compounds with EBI2 antag; purified beta-galactosidase, luminescent Galacton Star, 15 min; inhibition, % at 5 µM; 1% of 2,400 active; AID 652176, 2013;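 active = replicate-average signal at least 3 plate SD below neutral wells, shown as high inhibition, flagging enzyme-inhibiting false positives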;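 note: 0% = DMSO wells with enzyme and 100% = wells lacking enzyme; higher means stronger loss of beta-gal luminescence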
* hit, by the source's call.

Results for CCc1ccc(N2CC(C(=O)Nc3ccc(S(=O)(=O)NCC4CCCO4)cc3)CC2=O)cc1 (stereo not drawn) ?
CCR6 antag: 0; APJ agonist: -2; CXCR6 inh: 5; APJ antagonist: 7; EBI2 antag: 60*; EBI2 conf: 64*; EBI2 ag: -2; bGal cs: -17

How did CCc1ccc(NC(=O)CSCCO)cc1 do in these assays?
CCR6 antag: 10; APJ agonist: -6; CXCR6 inh: 9; APJ antagonist: -6; EBI2 antag: -5

Results for O=C(NCc1ccc(Cl)cc1)C1CCN(S(=O)(=O)c2cccnc2)CC1 ?
CCR6 antag: -2; APJ agonist: 7; CXCR6 inh: -1; APJ antagonist: -6; EBI2 antag: 50*; EBI2 conf: 23; EBI2 ag: 1; bGal cs: 4

What do the screens show for `CCN(CC(=O)NCc1ccc(Cl)cc1)C(=O)c1ccc2cc(OC)ccc2c1`?
CCR6 antag: 18; APJ agonist: 2; CXCR6 inh: 4; APJ antagonist: 5; EBI2 antag: 68*; EBI2 conf: 52*; EBI2 ag: 0; bGal cs: -5

How did O=[N+]([O-])c1ccc(N2CCCC2)cc1NC1CC1 do in these assays?
CCR6 antag: 10; APJ agonist: 4; CXCR6 inh: 12; APJ antagonist: 16; EBI2 antag: 0

How did COC(=O)c1cc2c(ccn2-c2ccc(F)cc2)n1Cc1ccc(OC)cc1 do in these assays?
CCR6 antag: 26; APJ agonist: 2; CXCR6 inh: 8; APJ antagonist: 6; EBI2 antag: 44*; EBI2 conf: 19; EBI2 ag: 0; bGal cs: 5

How did COc1ccccc1CNC(=O)COC(=O)c1ccc(N2CCCC2=O)cc1 do in these assays?
CCR6 antag: -2; APJ agonist: -3; CXCR6 inh: -1; APJ antagonist: -13; EBI2 antag: -10

Results for O=C(COc1ccc2cc(Br)ccc2c1)N1CCCC1 ?
CCR6 antag: 3; APJ agonist: 4; CXCR6 inh: 0; APJ antagonist: 6; EBI2 antag: 69*; EBI2 conf: 44; EBI2 ag: 2; bGal cs: 8

Results for COc1ccc(NC(=O)/C(C#N)=C/c2c(C)nn(-c3ccc(F)cc3)c2Cl)cc1OC ?
CCR6 antag: 12; APJ agonist: 5; CXCR6 inh: -2; APJ antagonist: 0; EBI2 antag: 70*; EBI2 conf: 53*; EBI2 ag: 0; bGal cs: -13

How did C/C(=N\NC(=O)CN(c1ccccc1Br)S(C)(=O)=O)c1ccc2c(c1)OCCO2 do in these assays?
CCR6 antag: 1; APJ agonist: 0; CXCR6 inh: -7; APJ antagonist: 5; EBI2 antag: 0

How did COc1ccc(C(=O)N2CCC(O)(c3ccc(Cl)cc3)CC2)cc1OC do in these assays?
CCR6 antag: 3; APJ agonist: 3; CXCR6 inh: -2; APJ antagonist: -15; EBI2 antag: 52*; EBI2 conf: 44; EBI2 ag: 2; bGal cs: 1

How did Cc1ccc(NC(=O)C/C(N)=N/OC(=O)Nc2cccc(C)c2)cc1 do in these assays?
CCR6 antag: -18; APJ agonist: 9; CXCR6 inh: -34; APJ antagonist: -137; EBI2 antag: 4

Results for COC(=O)CNC(c1ccccc1)c1cc(C)ccc1NC(=O)c1cccc(Cl)c1 (stereo not drawn) ?
CCR6 antag: 4; APJ agonist: -3; CXCR6 inh: 1; APJ antagonist: 2; EBI2 antag: 19

What do the screens show for `Clc1ccc(-c2nnc(CCc3ccccc3)o2)c(Cl)c1`?
CCR6 antag: 21; APJ agonist: -7; CXCR6 inh: -1; APJ antagonist: -11; EBI2 antag: 55*; EBI2 conf: 41; EBI2 ag: 1; bGal cs: 1

What do the screens show for `COc1cccc(/C=N/n2cnc3c(cnn3-c3ccccc3)c2=O)c1`?
CCR6 antag: 10; APJ agonist: 0; CXCR6 inh: -7; APJ antagonist: 1; EBI2 antag: 19

What do the screens show for `CCOC(=O)c1cnc2nc(C(F)(F)F)[nH]n2c1=O`?
CCR6 antag: -3; APJ agonist: -2; CXCR6 inh: -1; APJ antagonist: 5; EBI2 antag: -5

What do the screens show for `CCOc1cc(/C=N/Nc2nc(C)cc(=O)[nH]2)ccc1O`?
CCR6 antag: 2; APJ agonist: -4; CXCR6 inh: -8; APJ antagonist: -13; EBI2 antag: 0

What do the screens show for `CCOC(=O)N1CCN(C(=O)/C=C/c2ccc(C(C)(C)C)cc2)CC1`?
CCR6 antag: 11; APJ agonist: -1; CXCR6 inh: -4; APJ antagonist: -9; EBI2 antag: 62*; EBI2 conf: 53*; EBI2 ag: 1; bGal cs: 8

Results for Cc1cc(C)c(S(=O)(=O)N(CC(=O)O)CC(=O)O)c(C)c1 ?
CCR6 antag: -12; APJ agonist: -1; CXCR6 inh: -2; APJ antagonist: 1; EBI2 antag: -4

What do the screens show for `COc1cccc([C@@H]2Oc3ccc(OC)cc3C(=O)[C@H]2O)c1`?
CCR6 antag: 34; APJ agonist: -15; CXCR6 inh: 3; APJ antagonist: -15; EBI2 antag: 6

What do the screens show for `N#Cc1nc(Cc2cccc3ccccc23)oc1NCc1ccc(F)cc1`?
CCR6 antag: 1; APJ agonist: 0; CXCR6 inh: 3; APJ antagonist: 7; EBI2 antag: 45*; EBI2 conf: 25; EBI2 ag: -2; bGal cs: -5

What do the screens show for `CCCCCCSc1cc(-c2nc3ccc(C)cn3c2NCCCC)ccc1OC`?
CCR6 antag: 12; APJ agonist: 1; CXCR6 inh: 13; APJ antagonist: 21; EBI2 antag: 32

Results for CCOC(=O)c1c(NC(=O)C2=C(C)NC(=S)NC2c2ccc(F)cc2)sc(C)c1C (stereo not drawn) ?
CCR6 antag: 11; APJ agonist: -2; CXCR6 inh: -2; APJ antagonist: 17; EBI2 antag: 82*; EBI2 conf: 53*; EBI2 ag: 1; bGal cs: -3

How did CCCCN1C(=O)C(CC(=O)NCc2cccc3ccccc23)CC(C(=O)N(C)C)=C1C (stereo not drawn) do in these assays?
CXCR6 inh: -1; EBI2 antag: -7

Compound activity as filed in PubChem.
